Where a name gives a salt, the structure may show the parent alone. Calls of active or inactive are those of the source. The rule behind the calls is not given here.

Data set [1] concerns Hepatitis B virus. Nature of the data set: Antiviral activity against Hepatitis B virus infected in human HepG2.2.15 cells assessed as reduction in HBV DNA level in cell supernatants incubated for 5 days by real time PCR analysis. The following applies: HepG2.2.15, 120 h. Format: functional, organism-based. For orientation: Quantitative PCR measures a nucleic acid by following its amplification.

Data set [2] has as its system Hepatitis B virus. The data set can be described thus: Antiviral activity against Hepatitis B virus infected in human HepG2.2.15 cells assessed as reduction in HBsAg level in cell supernatants incubated for 5 days by AlphaLisa assay. Format: functional, organism-based. The settings on record: HepG2.2.15, 120 h. In general terms: Alpha assays give light when donor and acceptor beads are brought close together.

A short description of data set [3]: Cytotoxicity against human HepG2.2.15 cells assessed as reduction in cell viability. It is filed as cell-based, HepG2 2.2.15.
In data set [4] the target is T1, Heme oxygenase 2 (Homo sapiens) (UniProt P30519).
T1 sequence (whole entry): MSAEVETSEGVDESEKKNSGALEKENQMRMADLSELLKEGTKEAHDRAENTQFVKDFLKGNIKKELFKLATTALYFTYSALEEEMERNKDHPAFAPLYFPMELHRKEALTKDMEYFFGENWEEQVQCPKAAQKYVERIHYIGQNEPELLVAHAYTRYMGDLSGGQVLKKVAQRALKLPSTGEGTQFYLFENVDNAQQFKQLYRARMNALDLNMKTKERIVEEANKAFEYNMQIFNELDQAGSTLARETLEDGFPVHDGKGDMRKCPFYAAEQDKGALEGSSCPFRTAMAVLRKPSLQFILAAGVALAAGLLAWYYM
The data set can be described thus: Binding affinity to HMOX2 in human HePAD38 cells infected with HBV assessed as protein labelling at 20 uM after 1 hr by photoaffinity labelling in-situ fluorescence gel-based LC-MS/MS analysis. It is filed as cell-based. The essentials:
(§1)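 Live HepAD38 cells incubated 1 h with photoaffinity probe at 20 μM final, then UV-irradiated. Cells were harvested and homogenized in HEPES lysis buffer. Lysates underwent copper-catalysed click conjugation to biotin-Diazo-azide, then large-scale affinity enrichment, with bound proteins identified by LC–MS/MS.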

Data set [5] addresses 60 kDa heat shock protein, mitochondrial (Homo sapiens) (UniProt P10809). The data set can be described thus: Binding affinity to 60 kDa HSP60 in human HePAD38 cells infected with HBV assessed as protein labelling at 20 uM after 1 hr by photoaffinity labelling in-situ fluorescence gel-based LC-MS/MS analysis. It is filed as cell-based. The essentials:
as §1

The target in data set [6] is Poly(rC)-binding protein 1 (Homo sapiens) (UniProt Q15365). The data set can be described thus: Binding affinity to PCBP1 in human HePAD38 cells infected with HBV assessed as protein labelling at 20 uM after 1 hr by photoaffinity labelling in-situ fluorescence gel-based LC-MS/MS analysis. It is filed as cell-based. The essentials: as §1
Data set [7] has as its target T2, Isocitrate dehydrogenase [NADP], mitochondrial (Homo sapiens) (UniProt P48735).
T2 sequence (whole entry): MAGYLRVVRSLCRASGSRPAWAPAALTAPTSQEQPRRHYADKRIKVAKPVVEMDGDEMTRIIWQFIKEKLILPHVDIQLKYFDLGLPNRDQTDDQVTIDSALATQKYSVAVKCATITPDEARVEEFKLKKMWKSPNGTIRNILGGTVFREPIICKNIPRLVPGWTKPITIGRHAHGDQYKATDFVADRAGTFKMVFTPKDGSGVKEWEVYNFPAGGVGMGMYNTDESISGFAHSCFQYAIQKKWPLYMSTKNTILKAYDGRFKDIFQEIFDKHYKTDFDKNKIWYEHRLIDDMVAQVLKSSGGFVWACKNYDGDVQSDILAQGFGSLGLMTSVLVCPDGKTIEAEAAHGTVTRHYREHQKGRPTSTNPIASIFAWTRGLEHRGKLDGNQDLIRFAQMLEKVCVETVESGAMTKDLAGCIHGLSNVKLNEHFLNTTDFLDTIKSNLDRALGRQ
The data set can be described thus: Binding affinity to IDH in human HePAD38 cells infected with HBV assessed as protein labelling at 20 uM after 1 hr by photoaffinity labelling in-situ fluorescence gel-based LC-MS/MS analysis. Format: cell-based. The essentials: as §1

For data set [8], the target named is T3, Aldehyde dehydrogenase X, mitochondrial (Homo sapiens) (UniProt P30837).
T3 sequence (whole entry): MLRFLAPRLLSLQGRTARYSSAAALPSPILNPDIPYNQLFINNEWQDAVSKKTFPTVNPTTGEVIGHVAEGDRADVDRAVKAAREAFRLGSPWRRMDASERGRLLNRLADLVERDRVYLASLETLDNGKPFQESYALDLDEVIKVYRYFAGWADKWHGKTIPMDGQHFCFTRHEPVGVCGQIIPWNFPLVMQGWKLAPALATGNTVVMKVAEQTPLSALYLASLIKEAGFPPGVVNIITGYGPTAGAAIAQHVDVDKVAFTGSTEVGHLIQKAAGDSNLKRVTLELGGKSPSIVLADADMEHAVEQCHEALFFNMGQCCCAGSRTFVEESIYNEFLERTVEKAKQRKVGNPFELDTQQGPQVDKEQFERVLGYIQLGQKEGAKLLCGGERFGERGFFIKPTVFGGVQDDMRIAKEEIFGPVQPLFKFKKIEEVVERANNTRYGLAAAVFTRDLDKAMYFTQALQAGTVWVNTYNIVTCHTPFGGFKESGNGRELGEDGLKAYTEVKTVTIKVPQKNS
The data set can be described thus: Binding affinity to ALDH X in human HePAD38 cells infected with HBV assessed as protein labelling at 20 uM after 1 hr by photoaffinity labelling in-situ fluorescence gel-based LC-MS/MS analysis. Format: cell-based. The essentials:
as §1

Data set [9] addresses T4, Aldehyde dehydrogenase 1A1 (Homo sapiens) (UniProt P00352).
T4 sequence (whole entry): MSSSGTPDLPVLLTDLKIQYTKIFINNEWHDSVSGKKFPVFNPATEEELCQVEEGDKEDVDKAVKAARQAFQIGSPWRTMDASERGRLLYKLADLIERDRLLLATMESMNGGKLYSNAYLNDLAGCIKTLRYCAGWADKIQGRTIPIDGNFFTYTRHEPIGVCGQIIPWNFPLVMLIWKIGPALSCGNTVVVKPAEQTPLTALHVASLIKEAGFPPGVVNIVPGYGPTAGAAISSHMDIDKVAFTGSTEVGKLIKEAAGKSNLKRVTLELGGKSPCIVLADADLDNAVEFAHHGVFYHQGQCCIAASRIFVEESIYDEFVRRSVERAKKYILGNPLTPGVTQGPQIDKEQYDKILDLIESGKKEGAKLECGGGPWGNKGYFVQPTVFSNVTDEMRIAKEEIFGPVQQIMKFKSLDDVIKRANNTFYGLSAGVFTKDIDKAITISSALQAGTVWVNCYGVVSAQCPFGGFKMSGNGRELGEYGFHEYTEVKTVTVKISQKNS
Nature of the data set: Binding affinity to RALDH1 in human HePAD38 cells infected with HBV assessed as protein labelling at 20 uM after 1 hr by photoaffinity labelling in-situ fluorescence gel-based LC-MS/MS analysis. Format: cell-based. The essentials: as §1

Data set [10] addresses Terminal nucleotidyltransferase 4B (Homo sapiens) (UniProt Q8NDF8). The data set can be described thus: Binding affinity to PAPD5 in human HePAD38 cells infected with HBV assessed as protein labelling at 20 uM after 1 hr by photoaffinity labelling in-situ fluorescence gel-based LC-MS/MS analysis. Format: cell-based. The essentials:
as §1

For data set [11], the target named is Terminal nucleotidyltransferase 4A (Homo sapiens) (UniProt Q5XG87). Nature of the data set: Binding affinity to PAPD7 in human HePAD38 cells infected with HBV assessed as protein labelling at 20 uM after 1 hr by photoaffinity labelling in-situ fluorescence gel-based LC-MS/MS analysis. Format: cell-based. The essentials: as §1
Sequence of Terminal nucleotidyltransferase 4A (Homo sapiens) (Q5XG87 whole entry): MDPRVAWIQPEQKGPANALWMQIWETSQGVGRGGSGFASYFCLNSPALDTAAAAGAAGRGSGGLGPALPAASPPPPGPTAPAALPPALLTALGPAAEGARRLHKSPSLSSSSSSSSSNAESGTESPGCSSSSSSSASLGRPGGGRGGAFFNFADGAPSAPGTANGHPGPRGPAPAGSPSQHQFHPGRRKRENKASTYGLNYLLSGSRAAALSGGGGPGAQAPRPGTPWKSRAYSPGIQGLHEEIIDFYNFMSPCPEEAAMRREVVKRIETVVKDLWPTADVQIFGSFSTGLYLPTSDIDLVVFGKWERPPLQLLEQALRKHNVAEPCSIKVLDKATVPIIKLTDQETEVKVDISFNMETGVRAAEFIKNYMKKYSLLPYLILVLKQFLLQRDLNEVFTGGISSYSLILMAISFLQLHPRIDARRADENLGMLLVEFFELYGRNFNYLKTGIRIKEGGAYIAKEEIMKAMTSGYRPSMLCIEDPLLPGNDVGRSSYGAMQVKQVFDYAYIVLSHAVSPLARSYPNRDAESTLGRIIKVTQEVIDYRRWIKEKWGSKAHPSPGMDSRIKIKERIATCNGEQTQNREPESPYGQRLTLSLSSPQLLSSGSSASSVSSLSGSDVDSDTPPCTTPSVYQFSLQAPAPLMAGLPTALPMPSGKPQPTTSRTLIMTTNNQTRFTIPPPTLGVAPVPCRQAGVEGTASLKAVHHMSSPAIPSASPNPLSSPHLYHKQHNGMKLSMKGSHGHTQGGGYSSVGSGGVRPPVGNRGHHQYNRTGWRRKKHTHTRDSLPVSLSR

Sequence of Terminal nucleotidyltransferase 4B (Homo sapiens) (Q8NDF8 whole entry): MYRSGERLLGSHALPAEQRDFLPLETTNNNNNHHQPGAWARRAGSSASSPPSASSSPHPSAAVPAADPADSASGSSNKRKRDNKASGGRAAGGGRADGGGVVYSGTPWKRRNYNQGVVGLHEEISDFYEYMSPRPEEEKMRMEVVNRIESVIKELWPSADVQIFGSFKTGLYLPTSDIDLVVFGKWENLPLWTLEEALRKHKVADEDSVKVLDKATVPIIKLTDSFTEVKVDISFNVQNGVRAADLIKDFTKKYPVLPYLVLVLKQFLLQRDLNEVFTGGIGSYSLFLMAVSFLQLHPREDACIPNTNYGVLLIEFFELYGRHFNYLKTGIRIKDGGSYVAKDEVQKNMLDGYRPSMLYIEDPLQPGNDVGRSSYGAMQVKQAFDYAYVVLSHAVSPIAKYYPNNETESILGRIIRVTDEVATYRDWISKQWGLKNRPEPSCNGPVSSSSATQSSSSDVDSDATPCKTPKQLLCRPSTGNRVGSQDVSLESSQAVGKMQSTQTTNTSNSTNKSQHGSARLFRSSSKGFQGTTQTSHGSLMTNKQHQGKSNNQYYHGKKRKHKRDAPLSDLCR
Sequence of 60 kDa heat shock protein, mitochondrial (Homo sapiens) (P10809 whole entry): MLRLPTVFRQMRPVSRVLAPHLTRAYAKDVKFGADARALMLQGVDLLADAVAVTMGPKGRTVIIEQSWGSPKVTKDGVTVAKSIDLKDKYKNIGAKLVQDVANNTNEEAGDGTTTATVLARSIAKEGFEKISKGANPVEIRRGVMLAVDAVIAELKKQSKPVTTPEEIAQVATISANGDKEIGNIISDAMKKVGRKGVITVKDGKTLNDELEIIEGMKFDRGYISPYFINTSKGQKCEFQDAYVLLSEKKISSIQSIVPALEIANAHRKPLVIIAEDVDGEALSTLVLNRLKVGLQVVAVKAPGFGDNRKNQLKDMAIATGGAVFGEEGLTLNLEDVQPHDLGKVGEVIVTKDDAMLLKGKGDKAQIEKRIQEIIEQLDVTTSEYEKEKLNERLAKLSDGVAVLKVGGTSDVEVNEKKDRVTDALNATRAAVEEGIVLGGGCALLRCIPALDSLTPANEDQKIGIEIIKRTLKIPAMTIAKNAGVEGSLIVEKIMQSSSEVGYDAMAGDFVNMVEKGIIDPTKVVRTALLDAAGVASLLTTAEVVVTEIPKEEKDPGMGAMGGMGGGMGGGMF
Sequence of Poly(rC)-binding protein 1 (Homo sapiens) (Q15365 whole entry): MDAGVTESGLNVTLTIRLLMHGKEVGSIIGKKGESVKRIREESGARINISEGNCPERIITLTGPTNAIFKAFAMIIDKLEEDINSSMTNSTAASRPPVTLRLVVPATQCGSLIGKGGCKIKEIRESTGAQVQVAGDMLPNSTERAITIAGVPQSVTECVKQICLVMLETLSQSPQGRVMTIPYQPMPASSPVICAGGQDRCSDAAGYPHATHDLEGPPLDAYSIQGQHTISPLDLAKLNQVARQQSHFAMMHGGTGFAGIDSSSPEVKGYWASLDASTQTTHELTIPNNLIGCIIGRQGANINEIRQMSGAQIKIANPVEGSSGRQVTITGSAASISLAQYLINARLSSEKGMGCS

As a reminder, the EC50 is the concentration at which the effect is half-maximal. Take `COCCCOc1cc2c(cc1C(=O)OC)-c1cc(=O)c(C(=O)O)cn1C(C(C)C)C2` (stereo not drawn): the EC50 came out at 6.1 nM in the data set with Hepatitis B virus [1] and 2.25 nM in the data set on Hepatitis B virus [2].
One may read the CC50 as the concentration that lowers cell viability or growth by half. In the case of `C#CCCC1(CCOc2cc3c(cc2C(=O)OC)-c2cc(=O)c(C(=O)O)cn2[C@@H](C(C)C)C3)N=N1`, the figures for the EC50 in the data set on Hepatitis B virus [1] and with Hepatitis B virus [2] were 82.2 nM and 305 nM, respectively. Moreover, the half-maximal cytotoxic concentration (CC50) in data set [3] was more than 150000 nM.
On to `COC(=O)c1cc2c(cc1N1CCCC1)CC(C(C)C)n1cc(C(=O)O)c(=O)cc1-2` (stereo not drawn), for which the concentration for a half-maximal effect (EC50) in the data set on Hepatitis B virus [1] is 3 nM; in the data set on Hepatitis B virus [2], 5.7 nM.
Regarding `CC(C)OC(=O)OCOP(=O)(CO[C@H](C)Cn1cnc2c(N)ncnc21)OCOC(=O)OC(C)C` [TENOFOVIR DISOPROXIL FUMARATE], the EC50 is 13.8 nM in the data set with Hepatitis B virus [1] and more than 1000 nM with Hepatitis B virus [2].
As for `COCCCOc1cc2c(cc1OC)-c1cc(=O)c(-c3csc(N)n3)cn1C(C(C)C)C2` (stereo not drawn), the values for the EC50 with Hepatitis B virus [1] and in the data set on Hepatitis B virus [2] were 816 nM and 367 nM, respectively.
As to `COC(=O)c1cc2c(cc1O)CC(C(C)C)n1cc(C(=O)O)c(=O)cc1-2` (stereo not drawn), the concentration giving a half-maximal response (EC50) in the data set with Hepatitis B virus [1] is 89.5 nM; in the data set on Hepatitis B virus [2], 412 nM.
For `C#CCCC1(CCOc2cc3c(cc2C(=O)OC)-c2cc(=O)c(C(=O)O)cn2[C@H](C(C)C)C3)N=N1`, the outcome in data set [4], in data set [5], in [6], in [7], in [8] and in data set [9] was Active. Besides, the concentration giving a half-maximal response (EC50) in the data set on Hepatitis B virus [1] worked out at 3.2 nM; with Hepatitis B virus [2], 5.6 nM. The result in [10] and in data set [11] was inactive. Besides, the CC50 in [3] is more than 150000 nM.
As for `COCCCOc1cc2c(cc1OCCOc1ccccc1)-c1cc(=O)c(C(=O)O)cn1C(C(C)C)C2` (stereo not drawn), the values for the EC50 in the data set with Hepatitis B virus [1] and with Hepatitis B virus [2] were 32.5 nM and 154 nM, respectively.
Take `COCCCOc1cc2c(cc1OC)-c1cc(=O)c(C(=O)O)cn1C(C(C)C)C2` (racemic): the EC50 came to 3 nM with Hepatitis B virus [1] and 1.3 nM in the data set with Hepatitis B virus [2].

For the origin of these results see ChEMBL document CHEMBL4665883, “Development of DHQ-based chemical biology probe to profile cellular targets for HBV” (Bioorg Med Chem Lett, 2020).
